Calls of active or inactive are those of the source. The calls are words filed in the database; no cut-off is given here.
Experiments:
[1] = Inhibition of Beta-lactamase at 50 uM in presence of 0.01% Triton X-100 by nitrocefin hydrolysis assay
[2] = species: Mus musculus; assay: Inhibition of mouse prion protein (89-230) assessed as inhibition of amyloid polymerization at 25 uM by thioflavin T fluorescence assay relative to untreated control
Outline: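 Mouse prion protein (recMoPrP) fibrillization monitored by thioflavin T fluorescence; reactions contained 3 M urea.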

[3] = Inhibition of Beta-lactamase at 50 uM by nitrocefin hydrolysis assay
[4] = molecular target: T1, Eukaryotic peptide chain release factor GTP-binding subunit (Saccharomyces cerevisiae) (UniProt P05453); details: at 50 µM
T1 sequence (whole entry): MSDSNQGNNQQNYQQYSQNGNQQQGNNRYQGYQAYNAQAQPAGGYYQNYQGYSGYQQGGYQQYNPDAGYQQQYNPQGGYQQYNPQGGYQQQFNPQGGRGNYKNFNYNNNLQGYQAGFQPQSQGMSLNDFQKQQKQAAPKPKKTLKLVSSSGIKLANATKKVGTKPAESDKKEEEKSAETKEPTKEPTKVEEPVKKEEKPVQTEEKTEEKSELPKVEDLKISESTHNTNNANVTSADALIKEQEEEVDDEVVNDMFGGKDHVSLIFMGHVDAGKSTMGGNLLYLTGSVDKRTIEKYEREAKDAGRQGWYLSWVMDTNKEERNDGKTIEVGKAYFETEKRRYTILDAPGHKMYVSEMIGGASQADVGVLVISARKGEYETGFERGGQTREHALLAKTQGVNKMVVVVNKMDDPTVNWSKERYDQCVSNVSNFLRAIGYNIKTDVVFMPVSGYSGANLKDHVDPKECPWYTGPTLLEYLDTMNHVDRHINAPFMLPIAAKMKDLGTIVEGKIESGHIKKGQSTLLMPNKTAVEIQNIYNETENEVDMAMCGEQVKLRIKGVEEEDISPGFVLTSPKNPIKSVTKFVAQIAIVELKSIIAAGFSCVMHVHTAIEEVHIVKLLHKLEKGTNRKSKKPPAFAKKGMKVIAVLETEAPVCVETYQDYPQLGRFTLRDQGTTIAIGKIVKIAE

[5] = molecular target: T1, Eukaryotic peptide chain release factor GTP-binding subunit (Saccharomyces cerevisiae); details: at 50 µM; remark: listed apart in the source
[6] = molecular target: T1, Eukaryotic peptide chain release factor GTP-binding subunit (Saccharomyces cerevisiae); assay: Inhibition of yeast prion protein Sup35 infection of PSI yeast spheroplast cells at 200 uM
Outline: (§1)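 Yeast made infection-competent by enzymatic digestion of the cell wall, then exposed to Sup35 prion with compound; infectivity scored. EC50 derived from a 40–200 μM concentration series.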

[7] = tested on: Saccharomyces cerevisiae; assay: Toxicity in PSI yeast spheroplast cells infected with yeast prion protein Sup35; format: organism-based
[8] = molecular target: T1, Eukaryotic peptide chain release factor GTP-binding subunit (Saccharomyces cerevisiae); assay: Inhibition of polyhistidine tagged yeast prion protein Sup35 expressed in Escherichia coli BL21 (DE3) assessed as inhibition of amyloid polymerization at 10 uM by thioflavin T fluorescence assay relative to untreated control
Outline: (§2)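 Sup35 fibrillization followed by thioflavin T fluorescence in seeded and unseeded polymerization reactions. For BSA lines, BSA added from a 20 mg ml−1 solution to a final 5 mg ml−1. Inhibition is relative to untreated reactions.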

[9] = molecular target: T1, Eukaryotic peptide chain release factor GTP-binding subunit (Saccharomyces cerevisiae); assay: Inhibition of polyhistidine tagged yeast prion protein Sup35 expressed in Escherichia coli BL21 (DE3) assessed as inhibition of amyloid polymerization at 10 uM in presence of 5 mg/ml BSA by thioflavin T fluorescence assay relative to untreated control; outline: as §2
[10] = Inhibition of Beta-lactamase at 30 uM by nitrocefin hydrolysis assay
[11] = Inhibition of Beta-lactamase at 30 uM in presence of 0.01% Triton X-100 by nitrocefin hydrolysis assay
[12] = species: Mus musculus; details: at 50 µM
[13] = species: Mus musculus; assay: Inhibition of mouse prion protein (89-230) assessed as assessed as inhibition of fiber formation at 50 uM by transmission electron microscopy
Outline: (§3)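 Transmission electron microscopy of recMoPrP (50 μM compound) or Sup35 (100 μM compound) polymerized in the presence of compound, scored for fibre formation.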

[14] = molecular target: T1, Eukaryotic peptide chain release factor GTP-binding subunit (Saccharomyces cerevisiae); assay: Inhibition of polyhistidine tagged yeast prion protein Sup35 expressed in Escherichia coli BL21 (DE3) assessed as inhibition of amyloid polymerization at 30 uM by thioflavin T fluorescence assay relative to untreated control; outline: as §2
[15] = species: Mus musculus; assay: Inhibition of mouse prion protein (89-230) assessed as assessed as coating of prion protein with […] particles at 50 uM by transmission electron microscopy
Outline: (§4)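 Preformed fibres (recMoPrP at 50 μM compound, Sup35 at 100 μM compound) were mixed with compound, then examined by transmission electron microscopy for colloidal particles coating the fibres.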

[16] = molecular target: T1, Eukaryotic peptide chain release factor GTP-binding subunit (Saccharomyces cerevisiae); assay: Inhibition of polyhistidine tagged yeast prion protein Sup35 expressed in Escherichia coli BL21 (DE3) assessed as inhibition of amyloid polymerization at 30 uM in presence of 5 mg/ml BSA by thioflavin T fluorescence assay relative to untreated control; outline: as §2
[17] = molecular target: T1, Eukaryotic peptide chain release factor GTP-binding subunit (Saccharomyces cerevisiae); assay: Inhibition of polyhistidine tagged yeast prion protein Sup35 expressed in Escherichia coli BL21 (DE3) assessed as inhibition of amyloid polymerization at 5 uM in presence of 5 mg/ml BSA by thioflavin T fluorescence assay relative to untreated control; outline: as §2
[18] = molecular target: T1, Eukaryotic peptide chain release factor GTP-binding subunit (Saccharomyces cerevisiae); assay: Inhibition of polyhistidine tagged yeast prion protein Sup35 expressed in Escherichia coli BL21 (DE3) assessed as inhibition of amyloid polymerization at 5 uM by thioflavin T fluorescence assay relative to untreated control; outline: as §2
[19] = Inhibition of Beta-lactamase at 4 uM by nitrocefin hydrolysis assay
[20] = Inhibition of Beta-lactamase at 4 uM in presence of 0.01% Triton X-100 by nitrocefin hydrolysis assay
[21] = molecular target: T1, Eukaryotic peptide chain release factor GTP-binding subunit (Saccharomyces cerevisiae); assay: Inhibition of polyhistidine tagged yeast prion protein Sup35 expressed in Escherichia coli BL21 (DE3) assessed as inhibition of amyloid polymerization preincubation of seed fibers and compound for 5 mins at 100 uM by thioflavin T fluorescence assay relative to untreated control
[22] = molecular target: T1, Eukaryotic peptide chain release factor GTP-binding subunit (Saccharomyces cerevisiae); assay: Inhibition of polyhistidine tagged yeast prion protein Sup35 expressed in Escherichia coli BL21 (DE3) assessed as inhibition of amyloid polymerization at 100 uM by thioflavin T fluorescence assay relative to untreated control; outline: as §2
[23] = molecular target: T1, Eukaryotic peptide chain release factor GTP-binding subunit (Saccharomyces cerevisiae); assay: Inhibition of polyhistidine tagged yeast prion protein Sup35 expressed in Escherichia coli BL21 (DE3) assessed as inhibition of amyloid polymerization at 50 uM in presence of 0.5% seed fibres by thioflavin T fluorescence assay relative to untreated control
Outline: (§5)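 Seeded Sup35 polymerization read by thioflavin T fluorescence, with seed at 0.5%, 1% or 5% and compound at fixed 50 μM. Preincubation line: 5-min preincubation before polymerization.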

[24] = molecular target: T1, Eukaryotic peptide chain release factor GTP-binding subunit (Saccharomyces cerevisiae); assay: Inhibition of polyhistidine tagged yeast prion protein Sup35 expressed in Escherichia coli BL21 (DE3) assessed as inhibition of amyloid polymerization at 50 uM in presence of 5% seed fibres by thioflavin T fluorescence assay relative to untreated control; outline: as §5
[25] = Inhibition of dynamic light scattering at 25 uM by thioflavin T fluorescence assay relative to untreated control; format: physicochemical
Outline: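 Sup35 fibrillization was tracked by dynamic light scattering, which served as a check against spectroscopic interference in the thioflavin T fluorescence read-out. Inhibition was scored against the reaction without compound.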

[26] = molecular target: T1, Eukaryotic peptide chain release factor GTP-binding subunit (Saccharomyces cerevisiae); assay: Inhibition of polyhistidine tagged yeast prion protein Sup35 expressed in Escherichia coli BL21 (DE3) assessed as inhibition of amyloid polymerization at 50 uM in presence of 1% seed fibres by thioflavin T fluorescence assay relative to untreated control; outline: as §5
[27] = Inhibition of Beta-lactamase at 25 uM in presence of 0.01% Triton X-100 by nitrocefin hydrolysis assay
[28] = Inhibition of Beta-lactamase at 25 uM by nitrocefin hydrolysis assay
[29] = Inhibition of Beta-lactamase at 35 uM by nitrocefin hydrolysis assay
[30] = Inhibition of Beta-lactamase at 35 uM in presence of 0.01% Triton X-100 by nitrocefin hydrolysis assay
[31] = molecular target: T1, Eukaryotic peptide chain release factor GTP-binding subunit (Saccharomyces cerevisiae); assay: Inhibition of yeast prion protein Sup35 infection of PSI yeast spheroplast cells at 100 uM; outline: as §1
[32] = Inhibition of dynamic light scattering at 20 uM by thioflavin T fluorescence assay relative to untreated control; format: physicochemical
Outline: (§6)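 Sup35 polymerization followed by dynamic light scattering rather than ThT fluorescence, as a control for spectroscopic interference; percent inhibition of the DLS signal.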

[33] = molecular target: T2, Eukaryotic peptide chain release factor GTP-binding subunit (Saccharomyces cerevisiae, UniProt P05453); assay: Inhibition of polyhistidine tagged yeast prion protein Sup35 expressed in Escherichia coli BL21 (DE3) assessed as inhibition of amyloid polymerization by thioflavin T fluorescence assay relative to untreated control; outline: as §2
T2 sequence (P05453 whole entry): T1 sequence (whole entry)

[34] = Inhibition of dynamic light scattering at 2 uM by thioflavin T fluorescence assay relative to untreated control; format: physicochemical; outline: as §6
[35] = molecular target: T1, Eukaryotic peptide chain release factor GTP-binding subunit (Saccharomyces cerevisiae); assay: Inhibition of polyhistidine tagged yeast prion protein Sup35 expressed in Escherichia coli BL21 (DE3) assessed as inhibition of fiber formation at 100 uM by transmission electron microscopy; outline: as §3
[36] = molecular target: T1, Eukaryotic peptide chain release factor GTP-binding subunit (Saccharomyces cerevisiae); assay: Inhibition of polyhistidine tagged yeast prion protein Sup35 expressed in Escherichia coli BL21 (DE3) assessed as coating of prion protein with […] particles at 100 uM by transmission electron microscopy; outline: as §4

SMILES: O=C1NC(=O)c2cc(Nc3ccccc3)c(Nc3ccccc3)cc21
- inhibition [1]: 0.7%
- inhibition [2]: 73.6%
- inhibition [3]: 97%
- inhibition [4]: 44.7%
- inhibition [5]: 87.1%
- inhibition [6]: Active

SMILES: Oc1ccc(/N=N/c2ccc(Br)cc2)cc1
- inhibition [2]: 100%
- Activity [7]: Toxic
- inhibition [8]: 36.4%
- inhibition [9]: 2.1%

SMILES: O=c1cc(-c2ccccc2)oc2cc(O)c(O)c(O)c12
- inhibition [10]: 51.8%
- inhibition [11]: 0%
- inhibition [12]: 34.3%
- inhibition [4]: 17.6%
- inhibition [5]: 95.4%
- inhibition [6]: Active

SMILES: CC(=O)c1c(O)c(C)c(O)c(Cc2c(O)c3c(c(C(=O)/C=C/c4ccccc4)c2O)OC(C)(C)C=C3)c1O
- inhibition [2]: 71.1%
- inhibition [13]: Active
- inhibition [14]: 99.4%
- inhibition [15]: Active
- inhibition [16]: 40.5%
- inhibition [6]: Active

SMILES: Nc1c(/N=N/c2ccc(-c3ccc(/N=N/c4cc(S(=O)(=O)O)c5ccccc5c4N)cc3)cc2)cc(S(=O)(=O)O)c2ccccc12
- inhibition [17]: 100%
- inhibition [18]: 100%
- inhibition [19]: 92%
- inhibition [20]: 20%
- inhibition [12]: 100%

SMILES: Clc1ccccc1C(c1ccccc1)(c1ccccc1)n1ccnc1 [CLOTRIMAZOLE]
- inhibition [21]: 94%
- inhibition [22]: 79%
- inhibition [2]: 21.5%
- inhibition [23]: 99%
- inhibition [24]: 30%
- inhibition (INH) [25]: 98%
- Activity [7]: Toxic
- inhibition [4]: 5.6%
- inhibition [26]: 95%
- inhibition [5]: 62.7%

SMILES: CCN(CC)CC(=O)Nc1c(C)cccc1C
- inhibition [2]: 0%
- inhibition [4]: 0%
- inhibition [5]: 1.1%
- inhibition [6]: Active

SMILES: Oc1c(I)cc(Cl)c2cccnc12
- inhibition [27]: 6.4%
- inhibition [12]: 0%
- inhibition [4]: 0%
- inhibition [28]: 51.6%
- inhibition [5]: 54.7%

SMILES: OC(Cn1cncn1)(Cn1cncn1)c1ccc(F)cc1F
- inhibition [12]: 5.9%
- inhibition [4]: 9%
- inhibition [5]: 0%

SMILES: Clc1ccc(CSC(Cn2ccnc2)c2ccc(Cl)cc2Cl)cc1 (stereo not given)
- inhibition [12]: 100%
- inhibition [4]: 10.1%
- inhibition [5]: 75.5%

SMILES: Cc1cc(/N=N/c2ccc(-c3ccc(/N=N/c4cc(C)c(O)c(C(=O)O)c4)cc3)cc2)c(C(=O)O)cc1O
- inhibition [29]: 50%
- inhibition [30]: 0%

SMILES: COC(=O)C1=C(C)NC(C)=C(C(=O)OCCN(C)Cc2ccccc2)C1c1cccc([N+](=O)[O-])c1 (stereo not given)
- inhibition [31]: 50%
- inhibition [21]: 88%
- inhibition [22]: 55%
- inhibition [12]: 22.7%
- inhibition [4]: 0%
- inhibition [5]: 61.5%
- inhibition [6]: Active

SMILES: O=C1C(I)=CC(=C(c2ccccc2C(=O)O)C2C=C(I)C(=O)C(I)=C2)C=C1I [TERAIODOPHENOLPHATHALIN]
- inhibition (INH) [32]: 99%
- IC50 [33]: 2500 nM
- inhibition (INH) [34]: 30%
- inhibition [12]: 0%
- inhibition [14]: 99.3%
- inhibition [16]: 6.8%
- inhibition [35]: Active
- inhibition [36]: Active
- inhibition [6]: Active

Source: ChEMBL document CHEMBL1212700, “Small-molecule aggregates inhibit amyloid polymerization” (Nat Chem Biol, 2008)
